Assay outcomes from PubChem BioAssay.
FGF22 binding = shifts melting point of recombinant human FGF22; recombinant FGF22 thermal shift, SYPRO orange fluorescence; percent of sucrose octasulfate shift, DMSO zero; activity (Tm shift, normalised), % at 9.99 µM; 1.5% of 340,000 active; AID 651658;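 active means mean Tm shift, scaled 0 neutral to 100 positive control, at about 1.3% or above, every replicate too, limit read from the data; inconclusive means no clear call, values can overlap the other calls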
DENV2 CPE = inhibitors of DENV2 cytopathic effect; DENV2-infected cells, cytopathic effect rescue, plate reader; CPE inhibition, % at 9.99 µM; 1.7% of 350,000 active; in the data active means CPE inhibition above about 20%, passing the limit was not always enough; inconclusive means no clear call, values can overlap the other calls; tested in BHK-21 cells;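 further: 0% = median of neutral control wells and 100% = median of positive control wells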
Xi reactivation = activators of X-chromosome reactivation in mouse fibroblasts; XiGFP mouse fibroblasts, % GFP-positive cells imaging, 3 d; cells co-treated with 5-aza-dC sensitizer; scaled so ellipticine positive control = 100%; activation, % at 7.58 µM; 0.055% of 360,000 active; AID 743238;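 active means mean normalized replicate activation at least 10% and every replicate at or above 10%; inconclusive means only one of the two criteria met; inactive means mean below 10% and not all replicates reach 10%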;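 further: 0% = median of on-plate neutral control wells and 100% = ellipticine 6 µM median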
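assay system = SV40-immortalized XiGFP fibroblast cells, line 68-5-11 | buffer or medium = DMEM plus 5-aza-dC sensitizer | doses = single-point pinned compound dosing | times = 3-day compound exposure, then 15 min fixation at room temperature | benchmarks = positive control ellipticine, 6 µM final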
PglD DTNB = blocks C. jejuni PglD acetyltransferase activity; purified PglD enzyme, DTNB colorimetric CoA detection; inhibition, % at 12.5 µM; 0.098% of 360,000 active; AID 602405; in the data active means inhibition above about 16%, passing the limit was not always enough; inconclusive means no clear call, values can overlap the other calls
C2C12 statin = protects C2C12 myotubes from simvastatin toxicity. ATP luminescence, 48 h; scaled: DMSO 0, geranylgeraniol control 100. rescue of ATP level, % at 7.49 µM. 0.78% of 330,000 active. AID 602340;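 active means mean ATP rescue above about 67%, or every replicate alone reaching that limit, limit read from the data, passing the limit was not always enough; inconclusive means no clear call, values can overlap the other calls; inactive means mean under the limit and some replicate under it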;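 further: myotubes were challenged with 10 µM simvastatin during compound exposure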
E-selectin induc = induces E-selectin expression in human endothelial cells. P16581. HUVEC E-selectin immunofluorescence imaging; normalized: neutral wells 0, TNF-alpha wells 100. activation, % at 7.58 µM. 0.37% of 260,000 active. AID 686992;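 active means mean E-selectin-positive cell signal at least 10% of the positive control, reached in at least 60% of replicates, without over 20% cell loss; inconclusive means no rule given, readout overlaps actives, possibly toxicity-flagged; inactive means the rest, including those meeting only one limit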
Target sequence (P16581 whole entry, looked up): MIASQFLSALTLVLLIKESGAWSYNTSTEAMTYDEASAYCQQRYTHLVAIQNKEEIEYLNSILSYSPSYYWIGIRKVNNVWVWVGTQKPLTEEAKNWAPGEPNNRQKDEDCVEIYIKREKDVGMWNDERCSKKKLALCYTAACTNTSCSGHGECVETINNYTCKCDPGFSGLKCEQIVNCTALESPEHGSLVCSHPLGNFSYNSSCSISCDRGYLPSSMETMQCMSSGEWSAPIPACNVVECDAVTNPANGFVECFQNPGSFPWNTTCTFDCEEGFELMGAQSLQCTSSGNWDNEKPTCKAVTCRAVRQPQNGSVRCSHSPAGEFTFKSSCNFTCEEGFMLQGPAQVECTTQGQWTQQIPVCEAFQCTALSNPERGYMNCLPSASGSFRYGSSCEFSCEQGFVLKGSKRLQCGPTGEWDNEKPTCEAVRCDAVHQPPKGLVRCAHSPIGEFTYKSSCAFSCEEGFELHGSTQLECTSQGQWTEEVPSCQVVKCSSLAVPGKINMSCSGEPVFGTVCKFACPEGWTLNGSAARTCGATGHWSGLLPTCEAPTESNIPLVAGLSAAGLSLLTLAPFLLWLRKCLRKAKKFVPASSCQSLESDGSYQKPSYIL
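Read-out basis: % PE-positive cells; Test system: HUVEC primary endothelial cells; Technique: immunofluorescence imaging; Dosing: single-point compound dose.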
* = called active by the depositor; ? = inconclusive; . = no result shown. In the library only some 3.3% were active in any assay of this set; here they are far more common.

SMILES	FGF22 binding	DENV2 CPE	Xi reactivation	PglD DTNB	C2C12 statin	E-selectin induc
CCC(=O)N(C)C[C@H]1Oc2ncc(C3=CCCC3)cc2C(=O)N([C@@H](C)CO)C[C@H]1C	-0.1	7.6	-0.9	-0.1	-6.2	?
C[C@@H]1CCCCO[C@H](CN(C)CC2CCCCC2)[C@H](C)CN([C@H](C)CO)C(=O)c2cc(NC(=O)Nc3cccc4ccccc34)ccc2O1	1.3*	-3.8	-0.5	9.1	.	3.6
CC1(C)c2ccccc2-c2nc3ccccc3cc2C1N1CCOCC1 (stereo not given)	43.2*	5.2	-0.1	.	-8.4	-0.2
COC(=O)C1=C(C)NC(=O)/C1=C\c1cc(C)n(-c2cc(C)cc(C)c2)c1C	.	.	.	.	18.0	.
CC(C)NC(=O)Nc1cccc2c1O[C@@H](CN(C)C(=O)Nc1ccc(F)cc1)[C@@H](C)CN([C@H](C)CO)C2=O	-0.1	21.9*	-0.9	0.0	-18.9	-0.1
COc1ccc(NC(=O)N[C@@H]2C=C[C@H](CC(=O)NC3CCC3)O[C@H]2CO)cc1	0.1	-4.0	-0.2	0.5	-0.5	1.0
C[C@H]1CN([C@@H](C)CO)C(=O)c2cc(-c3ccccc3)cnc2O[C@@H]1CN(C)C(=O)C1CCCCC1	-0.3	47.0*	-0.5	.	.	0.0
O=C(CNC(=O)c1ccccc1)OCC(=O)c1ccccc1Cl	0.0	28.4*	0.0	-6.4	.	-0.5
C[C@@H]1CN([C@H](C)CO)C(=O)Cc2cc(NC(=O)CCCCCC(=O)Nc3ccccc3N)ccc2O[C@@H]1CN(C)Cc1ccc(C(F)(F)F)cc1	-0.5	80.7*	0.7	-3.1	-15.6	0.1
CC(C)(C)[S@](=O)N1Cc2cc(C(=O)N[C@@H]3CCN(Cc4ccccc4)C3)nc(-c3cccc(-c4cncnc4)c3)c2[C@@H]1CCO	.	.	0.1	.	.	.
O=S(=O)(Nc1cccc2c1ccc1cccn12)c1cccs1	.	.	.	3.5	4.0	.
O=C(N[C@H]1CC[C@H](CCNS(=O)(=O)c2ccc(Cl)cc2)O[C@@H]1CO)c1cnccn1	0.3	49.0*	0.2	4.9	-3.2	-0.6
CN(C)S(=O)(=O)c1ccc(Cl)c(C(=O)Nc2cccc([N+](=O)[O-])c2)c1	-0.1	5.5	0.0	.	-3.1	0.4
CCCC(=O)Nc1ccc2c(c1)C(=O)N(C)C[C@H](OC)[C@H](C)CN(CCC(F)(F)F)[C@@H](C)CO2	-0.1	22.5*	0.3	-4.4	-3.9	0.1
Cc1ccc(Cl)cc1NC(=O)COC(=O)CC1CC2CCC1C2 (stereo not given)	.	.	.	-0.2	111.5*	.
C[C@@H]1CCCCO[C@H](CN(C)S(=O)(=O)c2cn(C)cn2)[C@@H](C)CN([C@H](C)CO)C(=O)c2cc(NS(=O)(=O)c3ccc(Cl)cc3)ccc2O1	0.6	9.0	-0.1	4.1	.	.
CCOC(=O)CSC1=C(C#N)C(c2ccc3c(c2)OCO3)CC(=O)N1 (stereo not given)	.	.	.	-3.3	.	.
CC(C)[C@H](NC(=O)c1cccs1)C(=O)N1CCC[C@H]1C(=O)NCc1ccccc1	-0.2	26.2*	0.2	.	.	2.0
COCCCNC(=O)C[C@@H]1C[C@@]2(C(=O)OC)CC(C)(C)CC=C2N(CCc2ccc(OC)c(OC)c2)C1=O	-0.2	-1.8	0.0	.	.	3.0
Cc1noc(C)c1NC(=O)Nc1ccc2c(c1)C(=O)N([C@@H](C)CO)C[C@H](C)[C@@H](CN(C)Cc1ccc(Cl)c(Cl)c1)OCCCC[C@H](C)O2	-0.3	26.6*	0.0	0.9	.	0.1
CCOC(=O)/C(C)=N/NC(=O)c1cccc([N+](=O)[O-])c1	44.2*	-18.1	0.2	.	.	.
CO[C@H]1CN(C)C(=O)c2cc(NC(=O)C3CC3)ccc2OC[C@@H](C)N(Cc2cccnc2)C[C@@H]1C	0.0	3.7	0.5	2.6	11.7	0.0
COc1ccc(-c2nc(SCC(=O)Nc3cccc(S(N)(=O)=O)c3)n[nH]2)cc1	1.8*	3.9	0.6	-0.8	1.0	-0.1
CO[C@@H]1CN(C)C(=O)c2cc(NS(C)(=O)=O)ccc2OC[C@H](C)N(CCC(F)(F)F)C[C@H]1C	0.2	-4.3	0.0	1.8	-3.1	-0.5
C[C@@H]1CN([C@H](C)CO)C(=O)CCCn2nncc2CO[C@@H]1CN(C)S(=O)(=O)c1ccc(Oc2ccccc2)cc1	0.1	-12.7	0.1	3.8	-1.7	-0.2
SMILES	FGF22 binding	DENV2 CPE	Xi reactivation	PglD DTNB	C2C12 statin	E-selectin induc
Cc1ccc2nc3ccc(N4CCCC4)nn3c(=O)c2c1	.	.	.	-0.6	-4.9	.
CCOC(=O)[C@]12CCCC=C1N(CCC1=CCCCC1)C(=O)[C@H](CC(=O)NCCC(C)C)C2	-0.4	3.6	0.1	.	.	?
CCC/C(=C1/c2ccccc2C(=O)N1c1ccccc1)c1c(C)noc1C	42.9*	-3.5	-0.1	.	.	-0.5
CC(C)(C)OC(=O)NOCC(=O)N(Cc1ccccc1)CC(O)COc1ccccc1 (stereo not given)	-0.3	?	0.0	0.7	18.5	-0.1
Cc1ccc(NCC(=O)N/N=C/c2cc(O)ccc2[N+](=O)[O-])cc1	43.0*	7.0	0.0	.	.	.
CCc1cc2c(SCC#N)ncnc2s1	43.0*	-2.6	0.0	.	.	.
CCC(C)Sc1nnc(CSc2nc3nc(C)cc(C)n3n2)o1 (stereo not given)	.	.	.	.	-0.6	.
C[C@H](CO)N1C[C@H](C)[C@H](CN(C)C(=O)c2ccc(F)cc2)Oc2ncc(-c3ccncc3)cc2C1=O	-0.1	-9.4	-0.3	0.2	16.2	-0.9
CCc1ccccc1NC(=O)CCN1C(=O)C2CC=CCC2C1=O (stereo not given)	-0.2	-4.9	-0.2	-7.3	5.0	-0.3
O=C(Nc1ccccc1)Nc1cccc(C(F)(F)F)c1	43.7*	2.6	0.7	5.2	-6.6	.
Cc1ccc(-c2nn(-c3cc(Cl)ccc3[N+](=O)[O-])c(=O)c3ccccc23)cc1C	.	.	.	2.0	-10.3	.
Nc1ccc2c(S(=O)(=O)O)cccc2c1S(=O)(=O)O	-0.2	13.7	1.9	7.0	102.3*	0.1
C[C@@H]1CN([C@H](C)CO)C(=O)Cc2cc(NS(=O)(=O)c3ccccc3)ccc2O[C@H]1CN(C)Cc1ccc(C(F)(F)F)cc1	-0.4	12.3	0.1	-1.7	14.0	1.9
O=C(CCCCn1ccc(=O)[nH]c1=O)Nc1ccc(C(=O)O)c(O)c1	42.1	-5.7	0.2	-1.4	-0.4	-0.1
Nc1cc(C(=O)OCC(=O)NCc2ccc(F)cc2)ccc1Cl	44.0*	4.4	0.0	.	.	.
COc1ccc(NC(=S)NNC(=O)c2cccnc2)cc1OC	0.2	?	0.0	.	.	.
COc1ccc(NC(=O)CSc2n[nH]c(-c3ccccc3)n2)cc1S(N)(=O)=O	1.1	52.5*	0.0	-0.2	1.6	-0.2
